The values below come from ChEMBL document CHEMBL1138871, “Synthesis and HIV-integrase strand transfer inhibition activity of 7-hydroxy[1,3]thiazolo[5,4-b]pyridin-5(4H)-ones” (Bioorg Med Chem Lett, 2006).

Molecules are shown by their SMILES. Some results are limits rather than exact numbers.

The assay in a line: Inhibition of recombinant HIV integrase strand transfer activity. On the set-up: species or system Human immunodeficiency virus. The essentials:
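Recombinant integrase (2 µM) prebound to biotinylated donor DNA (0.66 µM) on streptavidin SPA beads, 5 min 37 °C in 25 mM MOPS pH 7.2, 23 mM NaCl, 10 mM MgCl₂, 10 mM DTT, 10% DMSO. Beads washed and resuspended to 570 nM integrase. Compound (6.7% DMSO final) preincubated 60 min 37 °C. Then [³H] target DNA at 7 nM final added, run 25–45 min 37 °C, EDTA-quenched, read by SPA. Means ± SE.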
Consider `COC(=O)c1c(O)c2ncsc2n(-c2cccc([N+](=O)[O-])c2)c1=O`, for which the IC50 is more than 500 µM. Under `COC(=O)c1c(O)c2nc(Cc3ccc(F)cc3)sc2n(C)c1=O` stands 35 µM; under `COC(=O)c1c(O)c2ncsc2n(C(C)C)c1=O`, 11 µM. Under `COC(=O)c1c(O)c2ncsc2n(-c2cccc(SC)c2)c1=O` stands more than 500 µM; under `CCn1c(=O)c(C(=O)NCc2ccc(F)cc2)c(O)c2ncsc21`, 0.03 µM.

In the case of `COC(=O)c1c(O)c2ncsc2n(-c2ccccc2)c1=O`, the IC50 was more than 500 µM. Under `COC(=O)c1c(O)c2ncsc2n(-c2ccc(OC)cc2)c1=O` stands more than 500 µM; under `CSc1cccc(-n2c(=O)c(C(=O)NCc3ccc(F)cc3)c(O)c3ncsc32)c1`, 7 µM; under `CS(=O)(=O)c1cccc(-n2c(=O)c(C(=O)NCc3ccc(F)cc3)c(O)c3ncsc32)c1`, 0.93 µM. In the case of `COC(=O)c1c(O)c2nc(Cc3ccc(F)cc3)sc2n(-c2ccccc2)c1=O`, the IC50 stood at 282 µM. For the molecule `COc1ccc(-n2c(=O)c(C(=O)NCc3ccc(F)cc3)c(O)c3ncsc32)cc1`, the IC50 stood at 1 µM.

`CCn1c(=O)c(C(=O)OC)c(O)c2ncsc21`: the IC50 is 1.23 µM.

Take `Cn1c(=O)c(C(=O)NCc2ccc(F)cc2)c(O)c2ncsc21`: the IC50 came to 0.7 µM. Under `O=C(NCc1ccc(F)cc1)c1c(O)c2ncsc2n(-c2cccc([N+](=O)[O-])c2)c1=O` stands 17 µM; under `O=C(NCc1ccc(F)cc1)c1c(O)c2ncsc2n(-c2cccc(C(F)(F)F)c2)c1=O`, 7 µM; under `CC(C)n1c(=O)c(C(=O)NCc2ccc(F)cc2)c(O)c2ncsc21`, 0.19 µM. Under `O=C(/C=C(\O)c1nc[nH]n1)c1ccc(Cc2ccc(F)cc2)o1` [S-1360] stands 0.16 µM; under `O=C(NCc1ccc(F)cc1)c1c(O)c2ncsc2[nH]c1=O`, 1.5 µM.

In the case of `COC(=O)c1c(O)c2ncsc2[nH]c1=O`, the IC50 was more than 500 µM. Under `Cn1c(=O)c(C(=O)NCc2ccc(Cl)cc2)c(O)c2ncsc21` stands 2.1 µM; under `Cn1c(=O)c(C(=O)NCc2ccc(F)cc2)c(O)c2nc(Cc3ccc(F)cc3)sc21`, 151 µM; under `C[S+]([O-])c1cccc(-n2c(=O)c(C(=O)NCc3ccc(F)cc3)c(O)c3ncsc32)c1` (stereo not drawn), 2 µM. Then `COC(=O)c1c(O)c2ncsc2n(C)c1=O`, with more than 500 µM. Under `COC(=O)c1c(O)c2ncsc2n(Cc2ccc(OC)cc2)c1=O` stands 4.2 µM; under `O=C(NCc1ccc(F)cc1)c1c(O)c2nc(Cc3ccc(F)cc3)sc2n(-c2ccccc2)c1=O`, 4 µM; under `COc1ccc(Cn2c(=O)c(C(=O)NCc3ccc(F)cc3)c(O)c3ncsc32)cc1`, 4 µM. In the case of `O=C(NCc1ccc(F)cc1)c1c(O)c2ncsc2n(-c2ccccc2)c1=O`, the IC50 came out at 0.4 µM. With `COC(=O)c1c(O)c2ncsc2n(-c2cccc(C(F)(F)F)c2)c1=O`, the IC50 was more than 500 µM.
